Source: PubChem (The Scripps Research Institute Molecular Screening Center)
Compounds with a hit are over-represented: about 4.6% of the library has one in this group of screens.
TAAR1 agonist: human TAAR1 agonists, primary screen, Fluo-8 calcium fluorescence, CHO RD-HGA16 cells. vehicle wells 0%, saturating PEA agonist 100%. AID 624467, 2012. activation, % at 3 µM. actives 0.99% (n = 360,000);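 active = activation above the mean activation of all test compounds in the run plus 3 SD, cut at about 38% in these data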
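System: CHO-derived RD-HGA16 cells with stable Gα16 and human TAAR1. Times: 17-24 h plating, Fluo-8 75 min 37 °C, 30 min RT. Measured by: calcium-sensitive Fluo-8 signal, excitation 470-495, emission 515-575 nm. Read-out basis: % activation relative to PEA EC100 response. Control set: DMSO and PEA EC100. Repeats: no replicates (n 1).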
TAAR1 antagonist: human TAAR1 antagonists, primary screen, Fluo-8 calcium fluorescence, CHO RD-HGA16 cells; antagonist; Trace amine-associated receptor 1 (Homo sapiens), Q96RJ0; inhibition, % at 3 µM; actives 1.5% (n = 360,000);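 active = inhibition above a per-plate cutoff, the mean inhibition of test compounds on that plate plus 3 SD, cut at about 49% in these data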;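 also: 0% = DMSO plus EC80 beta-PEA response and 100% = DMSO alone without agonist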
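Material: RD-HGA16 CHO cells with stable hTAAR1 and Gα16; Dosing: single nominal final test compound concentration of 3 µM; Schedule: seeding 17-24 h prior, 75-min 37 °C, 30-min RT dye loading; Detection: kinetic Fluo-8 calcium fluorescence measurement; Measure: % inhibition from peak post-agonist over basal fluorescence ratio; Benchmarks: vehicle and agonist controls.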
CHO parental Ca: ATP-evoked calcium signal inhibitors, parental CHO, primary screen, counter-screen for OX1R antagonist project, cell-based, fluorescence, Fluo-8 calcium dye; parental CHO-K1, ATP-induced calcium, Fluo-8 fluorescence; inhibition, % at 5.6 µM; actives 0.63% (n = 330,000); AID 463079, 2010;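 active = inhibition above that plate's mean sample inhibition plus 3 SD, cut at about 26% in these data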;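 also: 0% = ATP-challenged DMSO wells and 100% = DMSO wells without ATP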
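Assay system – parental CHO cells · Reagent – ATP stimulus · Detection – intracellular calcium via Fluo-8 no-wash fluorescent dye · Evaluation – percent inhibition of ATP-evoked calcium rise, normalized to controls · Controls – ATP wells versus no-ATP DMSO wells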
GPR7 antag: GPR7 receptor antagonists, primary screen, cell-based, fluorescence, single concentration. inhibition, % at 4.4 µM. actives 1.1% (n = 290,000). GPR7-expressing cells, fluorescence antagonist assay; in the data active = inhibition above about 16%, passing the limit was not always enough;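 also: cells stimulated with the agonist NPW; 0% = agonist with vehicle and 100% = vehicle without agonist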
OX1R antag-1: antagonists of human orexin 1 receptor (OX1R). OX1R-expressing cells, FRET antagonist read-out. inhibition, % at 6.6 µM. actives 1.8% (n = 330,000). AID 485270, 2010; in the data active = inhibition mostly above about 38%, no sharp cut-off; inactive = mostly below about 40%;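 also: 0% = agonist challenge alone and 100% = reference antagonist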
Target sequence (O43613 whole entry, looked up): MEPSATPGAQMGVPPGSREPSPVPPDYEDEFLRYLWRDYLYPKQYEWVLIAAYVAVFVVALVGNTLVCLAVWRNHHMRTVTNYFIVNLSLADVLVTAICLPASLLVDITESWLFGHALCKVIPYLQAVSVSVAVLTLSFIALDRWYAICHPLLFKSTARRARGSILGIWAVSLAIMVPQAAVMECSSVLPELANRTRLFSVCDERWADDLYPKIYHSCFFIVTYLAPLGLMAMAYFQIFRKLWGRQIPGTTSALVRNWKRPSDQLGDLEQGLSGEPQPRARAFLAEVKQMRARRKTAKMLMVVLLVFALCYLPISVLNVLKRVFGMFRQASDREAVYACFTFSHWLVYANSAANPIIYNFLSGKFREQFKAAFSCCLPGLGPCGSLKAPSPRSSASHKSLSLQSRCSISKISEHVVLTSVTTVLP
OX1R antag-2: OX1R (HCRTR1) antagonists, primary screen, fluorescence, CHO/OX1R cells, Fluo-8 calcium, orexin A; Fluo-8 calcium fluorescence; inhibition, % at 5 µM; actives 0.43% (n = 330,000); Orexin/Hypocretin receptor type 1 (Homo sapiens), O43613;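 active = inhibition above its plate's threshold, mean inhibition of all tested compounds on the plate plus 3 SD, cut at about 37% in these data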;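 also: 0% = orexin A challenge wells and 100% = SB-334867-A antagonist wells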
The depositor's hits bear a star; . = no result given.

SMILES	TAAR1 agonist	TAAR1 antagonist	CHO parental Ca	GPR7 antag	OX1R antag-1	OX1R antag-2
Cc1ccccc1-c1nc(S(=O)(=O)c2ccccc2)c(NCCCN2CCOCC2)o1	6	3	-19	.	1	-22
COc1cccc2cc(C(=O)NCCN3CCOCC3)c(=O)oc12	4	-13	-13	-7	39*	-5
COc1ccc(CCNC(=O)C2CC3Cn4c(nc5cc6ccccc6cc54)C3N2C)cc1 (stereo unspecified)	20	-3	1	.	29	-13
CS(=O)(=O)N(CC(=O)NCCSC1CCCCC1)c1ccccc1	4	13	-19	-1	10	-24
CCOC(=O)c1c(NC(=O)COC(=O)Cc2c[nH]c3ccccc23)sc(C(=O)N(C)C)c1C	4	14	-1	.	8	14
CCOc1ccccc1NC(=O)COC(=O)c1ccc(S(=O)(=O)N2CCCC2)cc1	12	59*	.	.	.	.
CCn1c(N2CCN(S(=O)(=O)c3ccc(OC)cc3)CC2)nc2ccccc21	34	49*	5	-5	7	-3
NS(=O)(=O)c1cccc(NC(=O)c2cccs2)c1	-1	-4	-8	-11	1	-17
CC(C)Cn1c(N)c(C(=O)CSc2ccc3c(c2)OCCO3)c(=O)n(C)c1=O	23	44	55*	9	23	21
COc1ccc(NC(=O)CSc2nncn2C)c([N+](=O)[O-])c1	2	-3	-9	-3	38*	3
Cc1ccc(-n2cc(CN3CCC(CO)(Cc4cccc(C(F)(F)F)c4)CC3)cn2)cc1	44*	4	10	10	12	-17
Cc1sc(NC(=O)c2ccco2)nc1-c1ccc2c(c1)CC(C)N2C(=O)C1CC1 (stereo unspecified)	.	.	-12	18	26	9
CCC(C(=O)Nc1ccc(C)cc1)c1ccccc1 (stereo unspecified)	3	-10	-8	-11	29	-5
CN(C)C(=O)CSc1nnc(-c2cc(-c3cccs3)nc3ccccc23)o1	15	50*	-34	-13	37	-9
COc1ccc(CCC(=O)Nc2nc3ccccc3[nH]2)cc1	10	21	70*	-13	-1	21
Cc1nn(CC(=O)NCc2cc3ccccc3[nH]2)c(C)c1[N+](=O)[O-]	3	6	-2	9	14	-9
COc1ccccc1CCn1cnc(-c2cccc(Br)c2)c1C(C)C	27	17	.	.	.	.
CCN(CC)c1ccc(CNc2ccc3c(c2)ncn3CC)cc1	6	-6	46*	-19	-9	0
COc1ccc(NC(=O)c2ccc3ccccc3c2)cc1	16	3	42*	14	11	-3
COc1ccc(NC(=O)CSCC(=O)Nc2ccccc2N2CCCCC2)cc1	4	25	-30	.	36*	-8
COc1ccc(C(c2c(O)ccc3ccccc23)N2CCOCC2)c(OC)c1 (stereo unspecified)	9	21	68*	16	22	71*
COc1ccccc1S(=O)(=O)Cc1ccc(C(=O)N2CCN(c3ccc(C)cc3)C(C)C2)o1 (stereo unspecified)	12	41	-14	-11	5	-41
CCCCCc1c(-c2cccc(OC)c2)ncn1CCc1ccccc1OC	21	48	.	.	.	.
Cc1cc(C(=O)COC(=O)c2ccc(N)c([N+](=O)[O-])c2)c(C)n1Cc1ccc2c(c1)OCO2	0	1	-9	-5	5	-9
CC(C1CC2CCC1C2)N1CC(O)=C(c2nc3ccccc3[nH]2)C1=N (stereo unspecified)	8	3	-33	21*	17	-24
SMILES	TAAR1 agonist	TAAR1 antagonist	CHO parental Ca	GPR7 antag	OX1R antag-1	OX1R antag-2
CCCc1c(C(=O)N/N=C/c2ccc(C)s2)nnn1-c1nonc1N	3	6	0	9	-5	-7
Cc1[nH]c2ccccc2c1CCNC(=O)c1ccc2c(c1[N+](=O)[O-])C(=O)c1ccccc1C2=O	-3	12	-6	-7	71*	-8
Cc1nc2ccccc2n1CCOc1ccccc1	7	17	-4	1	25	0
COc1ccc(C2C(C#N)=C(N)OC3=C2C(=O)CCC3)cc1Cn1cc([N+](=O)[O-])cn1 (stereo unspecified)	-1	-5	-8	-6	18	-6
CCOc1ccc2oc(C(=O)Nc3ccc(N4CCOCC4)cc3)c(C)c2c1	18	50*	-5	-11	36	-29
Cc1cc([N+](=O)[O-])cc2ncccc12	-1	6	6	-4	69*	0
CN(C)CCNc1ncnc2c1ncn2[C@H]1CN(Cc2ccc(F)cc2)C[C@@H](CO)O1	1	-22	.	.	.	.
CCOC(=O)C(NC(=O)CC)C(O)c1cccc([N+](=O)[O-])c1 (stereo unspecified)	2	-15	-9	4	-1	-5
COc1cc(C(=O)Nc2ccc([N+](=O)[O-])cn2)cc(OC)c1OC	1	-17	-2	-7	17	-18
CC(C)Cc1cc(C(=O)Nc2cccnc2)no1	0	-25	-4	18	8	-8
Cc1ccccc1S(=O)(=O)N1CC(C(=O)O)=CC[C@H]1c1ccc(Cl)cc1	3	-2	-4	.	23	1
O=C(CNC(=O)C1COc2ccccc2O1)N/N=C\c1cccc(O)c1 (stereo unspecified)	22	-11	-7	-10	13	-17
CC(C)NC(=O)c1ccc2c(=O)n(CC3CCCO3)c(=S)[nH]c2c1 (stereo unspecified)	1	-11	-6	17*	8	-12
COc1ccccc1C(=O)Nc1ccc2c(c1)nc1n2CCSC1	3	7	-12	-9	54*	8
NS(=O)(=O)c1ccc(CCNC(=O)CSc2ccc(Cl)cc2)cc1	0	19	35*	-6	5	40
N#CC1=C(SCC(=O)Nc2cccc3cccnc23)NC(=O)C(C#N)C12CCCCC2 (stereo unspecified)	12	30	-9	4	39*	-1
Cc1ccc(C(=O)C(C)OC(=O)CN2C(=O)NC3(CCCC3)C2=O)cc1C (stereo unspecified)	5	-14	-10	.	9	-27
CSCCC(NC(=O)c1ccc([N+](=O)[O-])cc1Cl)C(=O)OCC(=O)NC(=O)CN1CCCC1=O (stereo unspecified)	0	-3	-8	.	56*	-1
CCN1/C(=C\C(=S)Nc2ccccc2)Sc2ccccc21	0	2	-9	10	10	-27
